Assay results: ChEMBL document CHEMBL5608214, “Novel tetrasubstituted 5-Arylamino pyrazoles able to interfere with angiogenesis and Ca2+ mobilization” (Eur J Med Chem, 2024)
Activity calls are given as the source filed them. No cut-off for these calls is given here.

What was measured:
A549 = experiment: Antiproliferative activity against human A549 cells assessed as cell growth at 10 uM incubated for 48 hrs by MTT assay relative to control; format: functional; conditions: read-out: Activity
How it was run: (§1)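 Cells in DMEM with 10 % FBS, 2 mM glutamine and pen-strep, 37 °C, 5 % CO₂, plated to reach 80–90 % confluence at endpoint. At 16 h, compounds were added from a 10 mM DMSO stock to 10 μM final. After 48 h, MTT (2 mg/mL in PBS) was added for 4 h, formazan dissolved in DMSO, and OD read at 570 nm. Results are % of solvent control; three runs, six replicates each, mean ± SD.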

MCF7 = experiment: Antiproliferative activity against human MCF7 cells assessed as cell growth at 10 uM incubated for 48 hrs by MTT assay relative to control; format: functional; conditions: read-out: Activity; how it was run: as §1
SK-BR-3 = experiment: Antiproliferative activity against human SK-BR-3 cells assessed as cell growth at 10 uM incubated for 48 hrs by MTT assay relative to control; format: functional; conditions: read-out: Activity; how it was run: as §1
SK-OV-3 = experiment: Antiproliferative activity against human SK-OV-3 cells assessed as cell growth at 10 uM incubated for 48 hrs by MTT assay relative to control; format: functional; conditions: read-out: Activity; how it was run: as §1
HeLa = experiment: Antiproliferative activity against human HeLa cells assessed as cell growth at 10 uM incubated for 48 hrs by MTT assay relative to control; format: functional; conditions: read-out: Activity; how it was run: as §1
MDA-MB-231 = experiment: Antiproliferative activity against human MDA-MB-231 cells assessed as cell growth at 10 uM incubated for 48 hrs by MTT assay relative to control; format: functional; conditions: read-out: Activity; how it was run: as §1
HepG2 = experiment: Antiproliferative activity against human HepG2 cells assessed as cell growth at 10 uM incubated for 48 hrs by MTT assay relative to control; format: functional; conditions: read-out: Activity; how it was run: as §1
[1] = Antiproliferative activity against human HUVEC cells assessed as cell growth at 10 uM incubated for 48 hrs by MTT assay relative to control; format: toxicity, cell-based; conditions: read-out: Activity; how it was run: as §1
SK-MEL-28 = experiment: Antiproliferative activity against human SK-MEL-28 cells assessed as cell growth at 10 uM incubated for 48 hrs by MTT assay relative to control; format: functional; conditions: read-out: Activity; how it was run: as §1
[2] = Antiproliferative activity against human GM06114 cells assessed as cell growth at 10 uM incubated for 48 hrs by MTT assay relative to control; format: toxicity, cell-based; conditions: read-out: Activity; how it was run: as §1
HUVEC [3] = experiment: Effect on conformation of actin filament organization in human HUVEC cells at 10 uM treated for 24 hrs by immunofluorescence assay; format: functional, cell-based
How it was run: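 HUVEC were left untreated or treated 24 h at 10 μM final. Cells were then fixed on coverslips in 4 % paraformaldehyde, permeabilized with 0.2 % Triton X-100 and blocked with 20 % goat serum. F-actin was stained with FITC-phalloidin (5 µg/ml, 2 h, room temperature, dark) and nuclei with Hoechst 33342. Cells were imaged by confocal microscopy.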

HUVEC [4] = experiment: Anti-angiogenetic activity in human HUVEC cells assessed as relative tube length at 10 uM incubated for 12 hrs by microscopy; format: functional
How it was run: (§2)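 HUVEC seeded at 2 × 10⁴ cells/well onto gelled Matrigel (mixed 1:1 with EGM-2, set 30 min at 37 °C). Cells were exposed to test agents at 10 μM for 12 h with no stimulus; untreated wells served as control. Tube long axis and branching points were counted in 10 random fields per well at 10× (Angiogenesis Analyzer), giving mean tube length per well. Mean of at least three independent experiments.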

HUVEC [5] = experiment: Inhibition of cell invasion in human HUVEC cells assessed as number of cells at 10 uM incubated for 24 hrs by transwell assay; format: functional
How it was run: (§3)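 Transwell inserts with 8.0 pore size were coated with Matrigel 1:3 in serum-free medium. HUVEC (2 × 10⁴/insert) went in serum-free medium in the upper chamber, with treatments (10 μM) in growth medium below, for 24 h at 37 °C. Filters were fixed in 4 % paraformaldehyde then methanol and stained with 0.5 % crystal violet. Cells on the lower surface were counted in ten random fields at 10×. n = 3.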

[6] = Effect on intracellular calcium signaling in human HUVEC cells assessed as inhibition of calcium mobilization by measuring fluorescence intensity at 10 uM incubated for 1 hr by Fluo-4 a.m. cytofluorimetric assay relative to control; format: functional; set-up: scale not given: the % may be the effect or the level left
How it was run: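 Trypsinized HUVEC at 5 × 10⁵/ml were treated with compounds at 10 μM in PBS for 1 h at room temperature, washed, then loaded with 2.5 μM Fluo-4 AM (0.06 % DMSO final) for 45 min at 37 °C. Fluorescence was read by flow cytometry with a 530/30 filter. Ionomycin served as positive control and EDTA (added 15 min before) as negative control. n = 3, mean ± SD.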

HUVEC [7] = experiment: Anti-angiogenetic activity in human HUVEC cells assessed as number of tube branching points at 10 uM incubated for 12 hrs by microscopy; format: functional; how it was run: as §2
HUVEC [8] = experiment: Inhibition of cell invasion in human HUVEC cells at 10 uM incubated for 24 hrs by transwell assay; format: functional, cell-based; how it was run: as §3
HUVEC [9] = experiment: Anti-angiogenetic activity in human HUVEC cells assessed as number of tube branching points at 10 uM incubated for 12 hrs in presence of tumor secretome from human MIA PaCa-2 cell supernatant by microscopy (reference value: 17); format: functional
HUVEC [10] = experiment: Anti-angiogenetic activity in human HUVEC cells assessed as relative tube length at 10 uM incubated for 12 hrs in presence of tumor secretome from human MIA PaCa-2 cell supernatant by microscopy (reference value: 108); format: functional
HUVEC [11] = experiment: Inhibition of cell migration in human HUVEC cells at 10 uM incubated for 24 hrs by wound healing assay; format: functional, cell-based
How it was run: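 Confluent HUVEC monolayers (2 × 10⁵/well, 24 h) were scratched with a p10 tip and treated at 10 μM with mitomycin C 10 μg/ml to block mitosis. Wounds were photographed at 0 and 24 h (4× phase contrast). Migration was taken as the change in distance covered by the wound edges. n = 3 independent experiments, mean ± SD.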

HUVEC [12] = experiment: Anti-angiogenetic activity in human HUVEC cells assessed as reduction in tube length at 10 uM incubated for 12 hrs by microscopy; format: functional, cell-based; how it was run: as §2
HUVEC [13] = experiment: Anti-angiogenetic activity in human HUVEC cells assessed as reduction in tube branching at 10 uM incubated for 12 hrs by microscopy; format: functional, cell-based; how it was run: as §2

Row | Structure (SMILES) | growth at 10 µM (A549) | growth at 10 µM (MCF7) | growth at 10 µM (SK-BR-3) | growth at 10 µM (SK-OV-3) | growth at 10 µM (HeLa) | growth at 10 µM (MDA-MB-231) | growth at 10 µM (HepG2) | viability at 48 h, 10 µM [1] | growth at 10 µM (SK-MEL-28) | viability at 48 h, 10 µM [2] | Activity (HUVEC [4]) | Activity (HUVEC [7]) | Activity (HUVEC [12]) | Activity (HUVEC [13]) | further results
1 | CCCC(O)Cn1nc(Nc2ccccc2Cl)c(C(=O)OCC)c1N (stereo not drawn) | 106% | 110% | 121% | 102% | 116% | 107% | 119% | 95% | 132% | 85% |  |  |  |  | 
2 | CCOC(=O)c1c(Nc2ccccc2Cl)nn(CC(O)c2ccccc2)c1N (stereo not drawn) | 72% | 112% | 117% | 100% | 98% | 115% | 111% | 93% | 136% | 63% |  |  |  |  | 
3 | CCCC(O)Cn1ncc(C(=O)OCC)c1NC(=O)Nc1cccc(C(F)(F)F)c1 (stereo not drawn) |  |  |  |  |  |  |  |  |  |  | 21 | 19 |  |  | Activity (HUVEC [3]): Active; Activity (HUVEC [5]): 383; Activity [6]: 20%
4 | CCCC(O)Cn1nc(Nc2ccccc2)c(C(=O)OCC)c1N (stereo not drawn) | 115% | 110% | 107% | 104% | 97% | 103% | 106% | 100% | 97% | 112% | <20 | <15 | Active | Active | inhibition (HUVEC [8]): Active; Activity (HUVEC [9]): ~8; Activity (HUVEC [3]): Active; Activity (HUVEC [10]): 55; inhibition (HUVEC [11]): Active; Activity (HUVEC [5]): 364; Activity [6]: 23%
5 | CCOC(=O)c1c(Nc2cccc(Cl)c2)nn(CC(O)c2ccccc2)c1N (stereo not drawn) | 88% | 101% | 120% | 100% | 113% | 135% | 113% | 93% | 144% | 65% |  |  | Active | Active | 
6 | CCCC(O)Cn1nc(Nc2ccc(OC)cc2)c(C(=O)OCC)c1N (stereo not drawn) | 98% | 109% | 106% | 110% | 111% | 143% | 110% | 95% | 120% | 75% |  |  | Active | Active | 
7 | CCCC(O)Cn1nc(Nc2cccc(C(F)(F)F)c2)c(C(=O)OCC)c1N (stereo not drawn) | 66% | 80% | 118% | 102% | 77% | 109% | 69% | 100% | 113% | 71% |  |  |  |  | 
8 | CCCC(O)Cn1nc(Nc2ccc(C)cc2)c(C(=O)OCC)c1N (stereo not drawn) | 92% | 111% | 123% | 119% | 109% | 158% | 119% | 96% | 137% | 72% | <20 | <15 | Active | Active | 
9 | CCOC(=O)c1c(Nc2ccc(C)cc2)nn(CC(O)c2ccccc2)c1N (stereo not drawn) |  |  |  |  |  |  |  |  |  |  | 48 | 17 |  |  | 
10 | CCCC(O)Cn1nc(Nc2ccc(Cl)c(Cl)c2)c(C(=O)OCC)c1N (stereo not drawn) | 94% | 107% | 127% | 116% | 119% | 176% | 116% | 93% | 137% | 87% |  |  | Active | Active | 
11 | CCOC(=O)c1c(Nc2ccc(Cl)c(Cl)c2)nn(CC(O)c2ccccc2)c1N (stereo not drawn) | 70% | 88% | 111% | 111% | 74% | 144% | 100% | 93% | 135% | 77% |  |  |  |  | 
12 | CCCC(O)Cn1nc(Nc2cccc(Cl)c2)c(C(=O)OCC)c1N (stereo not drawn) | 85% | 95% | 113% | 118% | 100% | 168% | 90% | 97% | 122% | 82% |  |  | Active | Active | inhibition (HUVEC [8]): Active; Activity (HUVEC [9]): ~8; Activity (HUVEC [3]): Active; Activity (HUVEC [10]): 55; inhibition (HUVEC [11]): Active; Activity (HUVEC [5]): 491; Activity [6]: 21%
13 | CCOC(=O)c1c(Nc2cccc(C(F)(F)F)c2)nn(CC(O)c2ccccc2)c1N (stereo not drawn) | 88% | 99% | 122% | 108% | 107% | 162% | 131% | 92% | 124% | 80% |  |  |  |  | 
14 | CCOC(=O)c1c(Nc2ccc(OC)cc2)nn(CC(O)c2ccccc2)c1N (stereo not drawn) | 100% | 98% | 115% | 102% | 111% | 147% | 115% | 99% | 134% | 70% |  |  |  |  | 
15 | CCOC(=O)c1c(Nc2cccc3ccccc23)nn(CC(O)c2ccccc2)c1N (stereo not drawn) | 88% | 97% | 118% | 116% | 104% | 149% | 118% | 98% | 141% | 81% | <20 | <15 | Active | Active | 
16 | CCCC(O)Cn1nc(Nc2cccc3ccccc23)c(C(=O)OCC)c1N (stereo not drawn) | 86% | 109% | 110% | 108% | 82% | 106% | 104% | 94% | 103% | 104% | <20 | <15 |  |  | 
